Positions of bridges follow the written chain, without caps; N, C: chain ends. Non-standard residues stand in square brackets, D forms with d. Residues, ends and D or L forms follow the SMILES beside them.
Tested on: B16/F1 melanoma cells
Test: Clonogenic cytotoxicity
Format: cell-based, murine
Details: 0.1 μM peptide, 3 h incubation at 37 °C, colonies after 6 days
How it was run: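 B16/F1 cells seeded at 200 cells/well and exposed for 3 h at 37 °C in culture medium to 0.1 μM test peptide, comparator peptides, or medium alone. Washed twice with PBS and regrown in medium for 6 days. Fixed in methanol:glacial acetic acid (3:1), hematoxylin-stained, and scored by microscope; colonies over 50 cells counted as survivors. Survival normalized to untreated (100%). Unpaired Student t-test, p<0.05.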

Compound	Decrease in clonogenic survival in comparison with the untreated group
CC(C)[C@H](NC(=O)[C@@H]1CCCN1C(=O)[C@H](CCCNC(=N)N)NC(=O)[C@H](CS)NC(=O)[C@H](Cc1c[nH]c2ccccc12)NC(=O)[C@H](CCCNC(=N)N)NC(=O)[C@@H](Cc1ccccc1)NC(=O)[C@H](Cc1c[nH]cn1)NC(=O)[C@H](CCC(=O)O)NC(=O)[C@H](CS)NC(=O)[C@H](CS)NC(=O)[C@H](CCCNC(=N)N)NC(=O)[C@@H]1CC(=O)N[C@@H](CCCNC(=N)N)C(=O)NCC(=O)N[C@@H](CC(=O)O)C(=O)N[C@H](Cc2ccc(O)cc2)C(=O)N1)C(N)=O [RGD-Arg-(Arg^11)CCMSH] (RGD[dY]DRCCEH[dF]RWCRPV-NH2; lactam N-5; C-terminus assumed)	62%
[Cys^3,4,10, D-Phe^7, Arg^11]α-MSH3-13 [(Arg^11)CCMSH]	11%
